Results reported in paper PMC2743929 (Cell calcium, 2009).

Assays:
[1] = tested on: ASI(+)RyR1-expressing dyspedic myotubes; assay: Intracellular Ca2+ measurement; assay type: cell-based, mice; conditions: 500μM, 45s application (Fig. 2)
Outline: (§1)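 RyR1-null mouse myotubes in primary culture; nuclear cDNA injection where applicable, expressing cells marked by co-injected cherry red cDNA (0.005μg/μl). Loaded 25min at room temperature with 5μM fura-FF AM in HEPES Ringer's, pH7.4. Ratio 340/380nm (510nm emission) every 350ms. Sequence: 500μM 4-cmc for 45s, 60s wash, zero-Ca²⁺ ICE for 120s, then 10mM Ca²⁺ plus 10μM ionomycin. Peak responses compared by ANOVA/Dunnett's test.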

[2] = tested on: ASI(-)RyR1-expressing dyspedic myotubes; assay: Intracellular Ca2+ measurement; assay type: cell-based, mice; conditions: 500μM, 45s application (Fig. 2)
Outline: as §1

[3] = tested on: non-expressing dyspedic (RyR1-null) myotubes; assay: Intracellular Ca2+ measurement; assay type: cell-based, mice; conditions: 500μM (Fig. 2B)
Outline: as §1

[4] = tested on: native skeletal muscle RyR1; assay: [3H]ryanodine binding to SR vesicles; assay type: biochemical; conditions: for Ryanodine binding: mean ±SEM, SEM
[5] = low to moderate affinity Ca2+ dye; stated property, no reference given; cited from earlier work
[6] = tested on: native skeletal muscle RyR1; assay: Ca2+ release from SR vesicles; assay type: biochemical
Outline: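 SR vesicles in 100mM KH₂PO₄ (pH7), 4mM MgCl₂, 1mM Na₂ATP, 0.5mM antipyrylazo III; extravesicular Ca²⁺ followed as OD at 710nm. Additions in sequence: 1μM thapsigargin, then peptide, then 5μM ruthenium red, then 1.5μg/ml A23187. n=3; paired or unpaired Student's t-test, P<0.05.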

native RyR1 = assay: Single channel recording in lipid bilayers; assay type: biochemical; conditions: for effect on RyR1 channel activity (open probability), in words: n=3 (Fig. 6)
Outline: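 Native RyR1 vesicles fused into lipid bilayers. After incorporation, cis contained 230mM CsCH₃O₃S, 20mM CsCl, 10mM TES, 500mM mannitol, 100μM free Ca²⁺, pH7.4; trans was made symmetrical at 230mM CsCH₃O₃S. Potential alternated between -40 and +40mV every 30s. Open probability from one to two 30s periods, with threshold ~20% of maximal conductance. Control, then 100μM peptide; n=3.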

[7] = substance alone, 10μM Ca2+, versus control, n=3 (Fig. 5A, 7)

## Cc1cc(O)ccc1Cl [4-cmc, 4-chloro-m-cresol]
[1]
  effect on intracellular Ca2+, in words: rapid increase
[2]
  effect on intracellular Ca2+, in words: rapid increase
[3]
  effect on intracellular Ca2+, in words: not in non-expressing dyspedic myotubes

## Cn1c(=O)c2c(ncn2C)n(C)c1=O [Caffeine, caffeine, reference compound]
[4]; [7]
  effect on [3H]ryanodine binding, in words: significantly increases

## CC(=O)OCOC(=O)CN(CC(=O)OCOC(C)=O)c1cc2oc(-c3ncc(C(=O)OCOC(C)=O)o3)cc2cc1OCCOc1c(N(CC(=O)OCOC(C)=O)CC(=O)OCOC(C)=O)ccc(F)c1F [fura-FF]
[5]
  Kd: 5.5 µM

## ^3471TADSKSKMAK-----------SGGSDQERTAAKLRG^3500 [ASI(mutant)]
[4]; [7]
  effect on [3H]ryanodine binding, in words: only marginally increased
[6]; 10μM peptide, n=3 (Fig. 5E)
  effect on Ca2+ release from SR vesicles, in words: did not increase
[6]; 100μM peptide, n=3 (Fig. 5C-E)
  effect on initial Ca2+ release from SR vesicles, in words: small increase
Native RyR1; data not shown
  effect on channel activity, in words: no effect

## ^3471TADSKSKMAK-----------SGGSDQERTKKKRRG^3500 [ASI(-)]
[4]; 10μM Ca2+, competition (Fig. 7A&B)
  effect on [3H]ryanodine binding if channels first activated by 100μM peptide A, in words: failed to significantly increase
[4]; 10μM caffeine plus 100μM peptide, 10μM Ca2+ (Fig. 7C)
  [3H]ryanodine binding achievable: > 250 % control
[4]; 100μM peptide, [Ca2+] ≥10μM, n=3 (Fig. 8A)
  effect on [3H]ryanodine binding, in words: significantly increased
[4]; 500μM ASI(-) plus 100μM DP4
  Ryanodine binding: 339±32 % control
[4]; 500μM peptide alone, SR vesicles, 37°C, 15nM [3H]ryanodine
  Ryanodine binding: 190±1 % of control
[4]; [7]
  effect on [3H]ryanodine binding, in words: significantly increased
[6]; initial rate, peptide minus thapsigargin, n=3 (Fig. 5B&E)
  effect on Ca2+ release from SR vesicles, in words: significantly increased
Native RyR1; +40mV, 100μM peptide
  effect on RyR1 channel activity (open probability), in words: significant inhibition
Native RyR1; -40mV
  effect on RyR1 channel activity (open probability), in words: significant activation
